Test results as given in ChEMBL document CHEMBL1143833, “Concentration-dependent synergy and antagonism within a triple antifungal drug combination against Aspergillus species: analysis by a new response surface model” (Antimicrob Agents Chemother, 2007).
Converted amounts (≈) assume the structure as drawn.

Assays:
Type in all cases: functional, organism-based
[1] = system: Aspergillus fumigatus; test: Antifungal activity against Aspergillus fumigatus by broth microdilution method
Summary of the method: (§1)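 RPMI 1640 with L-glutamine, no bicarbonate, buffered to pH 7.0 with 0.165 M MOPS. Conidial inoculum added to thawed plates. Incubated 48 h at 37°C, 95% humidity, plates unstacked. MIC taken as the lowest concentration with no visible growth. Growth also read at OD405 against conidium-free backgrounds, expressed as % of drug-free control. Run three times on separate days.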

[2] = system: Aspergillus flavus; test: Antifungal activity against Aspergillus flavus by broth microdilution method; summary of the method: as §1
[3] = system: Aspergillus terreus; test: Antifungal activity against Aspergillus terreus by broth microdilution method; conditions: for EC50: pooled result: one value given for 3 cell lines, strains, targets or settings; summary of the method: as §1

CC[C@H](C)C[C@H](C)CCCCCCCCC(=O)N[C@H]1C[C@@H](O)[C@@H](NCCN)NC(=O)[C@@H]2[C@@H](O)CCN2C(=O)[C@H]([C@H](O)CCN)NC(=O)[C@H]([C@H](O)[C@@H](O)c2ccc(O)cc2)NC(=O)[C@@H]2C[C@@H](O)CN2C(=O)[C@H]([C@@H](C)O)NC1=O [CASPOFUNGIN]
MIC [1]: > 128 mg/L
MIC [2]: > 128 mg/L
MIC [3]: > 128 mg/L
EC50 [3]: 95.5 mg/L (≈ 87.4 µM)

C[C@@H](c1ncncc1F)[C@](O)(Cn1cncn1)c1ccc(F)cc1F [VORICONAZOLE]
MIC [1]: 0.25 mg/L (≈ 0.716 µM)
MIC [2]: 0.25 mg/L (≈ 0.716 µM)
MIC [3]: 0.25 mg/L (≈ 0.716 µM)
EC50 [3]: 0.23 mg/L (≈ 0.658 µM)

C[C@@H]1[C@H](O)[C@@H](C)/C=C/C=C/C=C/C=C/C=C/C=C/C=C/[C@H](O[C@@H]2O[C@H](C)[C@@H](O)[C@H](N)[C@@H]2O)C[C@@H]2O[C@](O)(C[C@@H](O)C[C@@H](O)[C@H](O)CC[C@@H](O)C[C@@H](O)CC(=O)O[C@H]1C)C[C@H](O)[C@H]2C(=O)O [AMPHOTERICIN B]
MIC [1]: 0.5 mg/L (≈ 0.541 µM)
MIC [2]: 0.5 mg/L (≈ 0.541 µM)
MIC [3]: 0.5 mg/L (≈ 0.541 µM)
EC50 [3]: 0.44 mg/L (≈ 0.476 µM)
